In ChEMBL document CHEMBL1124981, “Binding of indolylalkylamines at 5-HT2 serotonin receptors: examination of a hydrophobic binding region” (J Med Chem, 1990):
pKi: −log10 of the molar value.

What was measured:
[1] = molecular target: T1, 5-hydroxytryptamine receptor 1A (Rattus norvegicus, UniProt P19327); assay: Binding affinity against 5-hydroxytryptamine 1A receptor using [3H]-8-OH-DPAT as radioligand
T1 sequence (P19327 whole entry): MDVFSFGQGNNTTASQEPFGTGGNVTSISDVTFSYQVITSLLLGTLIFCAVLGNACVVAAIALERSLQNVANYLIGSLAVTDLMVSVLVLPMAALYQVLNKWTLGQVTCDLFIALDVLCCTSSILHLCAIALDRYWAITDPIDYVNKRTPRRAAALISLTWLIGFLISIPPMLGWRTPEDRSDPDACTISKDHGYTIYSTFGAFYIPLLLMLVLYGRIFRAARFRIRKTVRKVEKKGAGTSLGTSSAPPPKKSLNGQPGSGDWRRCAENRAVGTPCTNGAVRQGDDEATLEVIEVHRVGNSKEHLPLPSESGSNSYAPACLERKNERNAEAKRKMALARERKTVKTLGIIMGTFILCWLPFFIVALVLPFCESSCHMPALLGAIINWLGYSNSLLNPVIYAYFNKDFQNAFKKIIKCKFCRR
Method in brief: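 Rat hippocampal homogenate (5 mg tissue) with [3H]-8-OH-DPAT; 10 μM 8-OH-DPAT defines nonspecific binding. Buffer: 50 mM Tris-HCl, 0.5 mM Na2EDTA, 10 mM MgSO4, pH 7.4, 10 μM pargyline, 0.1% ascorbate.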

[2] = molecular target: Serotonin 2 (5-HT2) receptor (Rattus norvegicus, UniProt P30994+P08909+P14842); assay: Binding affinity against 5-hydroxytryptamine 2 receptor using [3H]ketanserin as radioligand; type: protein assay
Method in brief: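 Rat brain tissue homogenized in 50 mM Tris-HCl, 0.5 mM Na2EDTA, 10 mM MgSO4, pH 7.4, and centrifuged twice at 30000g. Assay buffer adds 10 μM pargyline and 0.1% ascorbate.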

Structure (SMILES) | pKi [1] | Ki [2] [nM]
CC(N)Cc1c[nH]c2ccccc12 (centres undefined) | 6.28 | –
CC(N)Cc1cc[nH]c1 (centres undefined) | < 5.00 | > 10000
CCCCCn1cc(CC(C)N)c2ccccc21 (centres undefined) | 5.62 | 100
COc1ccc2c(c1)c(CC(C)N)cn2Cc1ccccc1 (centres undefined) | < 5.00 | 250
CCCc1cccc2c(CC(C)N)c[nH]c12 (centres undefined) | 6.00 | 1040
CCCn1cc(CC(C)N)c2cc(OC)ccc21 (centres undefined) | – | 635
CC(N)Cc1cn(Cc2ccccc2)c2ccccc12 (centres undefined) | 7.52 | 160
CCCCCCCCn1cc(CC(C)N)c2ccccc21 (centres undefined) | 7.11 | 280
COc1ccc2[nH]cc(CC(C)N)c2c1 (centres undefined) | 8.15 | 345
CCCCCn1ccc(CC(C)N)c1 (centres undefined) | 5.12 | 5200
CCCCCc1cccc2c(CC(C)N)c[nH]c12 (centres undefined) | 5.16 | 140
CCCn1ccc(CC(C)N)c1 (centres undefined) | < 5.00 | > 10000
CCCn1cc(CC(C)N)c2ccccc21 (centres undefined) | 6.15 | 1550
